Assay results taken from paper PMC9066187 (RSC Advances, 2019).
Like-named read-outs stand apart in the source and are kept apart here.

Legend:
[1] = test system: mixture of tyrosine kinases extracted from HT-29 cell line; type: biochemical, human; details: 10 μM
purified Src kinase = purified Src kinase (Homo sapiens, UniProt P12931); test: biochemical; details: for inhibition at 10 µM: read-out: Src kinase inhibition
HT-29 cells [2] = test: cells; details: Homo sapiens, HT-29, 72 h; for viability at 10 µM: read-out: viability drop compared to control cells
[3] = test system: LS-174T colorectal cancer cells; test: cells; details: Homo sapiens, LS174T, 72 h, read-out: viability drop compared to control cells
HCT-116 cells [4] = test: Annexin V-FITC/PI apoptosis/necrosis assessment, HCT-116; type: cell-based, human; details: 10 μM, 48 h, versus control
Method in brief: (§1)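 Human colorectal cancer cells were exposed to 10 μM test compound for 48 h, then stained with annexin V-FITC/PI and analysed by flow cytometry to separate apoptotic from necrotic cells. Each population is expressed as a percentage of total events and compared with untreated control. Values are mean ± SD, n = 3.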

HCT-116 cells [5] = test: Cell cycle distribution by DNA cytometry, HCT-116; type: cell-based, human; details: 10 μM, 48 h
HCT-116 cells [6] = test: cells; details: Homo sapiens, HCT-116, 72 h; for IC50: 72 h; for viability at 10 µM: read-out: viability drop compared to control cells
HCT-116 cells [7] = details: 72 h; for viability drop compared to control cells: 100 μM
HCT-116 cells [8] = test: Cyto-ID autophagy assessment, HCT-116; type: cell-based, human; details: 10 μM, 48 h
HT-29 cells [9] = test: Cell cycle distribution by DNA cytometry, HT-29; type: cell-based, human; details: 10 μM, 48 h; for cells in S-phase: control 27.3 ± 0.6%; for cell population in G0/G1-phase: control 53.4 ± 2.7%; for cell population in G2/M-phase: control 19.3 ± 1.6%
HT-29 cells [10] = test: Annexin V-FITC/PI apoptosis/necrosis assessment, HT-29; type: cell-based, human; details: 10 μM, 48 h, versus control
Method in brief: as §1

HT-29 cells [11] = test: Cyto-ID autophagy assessment, HT-29; type: cell-based, human; details: for inhibition at 10 µM: Homo sapiens, HT-29, 48 h, read-out: inhibition of autophagy
HT-29 cells [12] = details: 72 h; for viability drop compared to control cells: 100 μM
[13] = test system: LS-174T colorectal cancer cells; details: 100 μM; 72 h

Chain of purified Src kinase (P12931 whole entry, looked up): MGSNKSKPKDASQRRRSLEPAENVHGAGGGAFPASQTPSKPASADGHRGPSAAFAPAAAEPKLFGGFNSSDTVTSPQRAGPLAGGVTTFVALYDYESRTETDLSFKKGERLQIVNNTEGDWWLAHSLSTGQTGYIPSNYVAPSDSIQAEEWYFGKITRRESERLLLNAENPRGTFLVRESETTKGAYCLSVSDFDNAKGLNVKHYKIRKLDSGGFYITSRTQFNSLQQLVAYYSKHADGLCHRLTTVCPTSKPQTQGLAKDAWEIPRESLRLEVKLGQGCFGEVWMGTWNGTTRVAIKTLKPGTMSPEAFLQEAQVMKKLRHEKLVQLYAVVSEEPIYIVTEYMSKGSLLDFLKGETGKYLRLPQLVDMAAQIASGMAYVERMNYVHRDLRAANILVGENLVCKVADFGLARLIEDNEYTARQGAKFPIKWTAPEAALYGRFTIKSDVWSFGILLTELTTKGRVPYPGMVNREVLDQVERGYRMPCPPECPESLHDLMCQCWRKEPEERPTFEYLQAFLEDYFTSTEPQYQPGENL

COc1cc(C)cc(-c2nc(Nc3cc(C(F)(F)F)cc(C(F)(F)F)c3)ncc2-c2ccnc(Cl)c2)c1 [Compound 7]
multi-kinase inhibitory effect [1]: 37.4 ± 3.7% | Src kinase inhibitory activity in words (dose-response) (purified Src kinase): moderate inhibitory activity | inhibition at 10 µM (purified Src kinase): 42.3 ± 10.3% | IC50 (HT-29 cells [2]): 9.4 ± 0.5 µM | viability at 10 µM (HT-29 cells [2]): > 50% | viability at 100 µM [3]: > 50% | increase of necrotic cell population (HCT-116 cells [4]): 3.4 folds

COc1cc(C)cc(-c2nc(Nc3cc(C(F)(F)F)cc(C(F)(F)F)c3)ncc2-c2ccnc(-c3ccccc3)c2)c1 [Compound 8a]
multi-kinase inhibitory effect [1]: 23 ± 0.4% | Src kinase selectivity index (purified Src kinase): 2.4 | inhibition at 10 µM (purified Src kinase): 54 ± 0.6%

COc1cc(C)cc(-c2nc(Nc3cc(C(F)(F)F)cc(C(F)(F)F)c3)ncc2-c2ccnc(-c3cccnc3)c2)c1 [Compound 8b]
multi-kinase inhibitory effect [1]: 26.6 ± 2.4% | cells in S-phase (HCT-116 cells [5]; control 36.4 ± 4.1%): 22.8 ± 2.3% | cells in G0/G1-phase (HCT-116 cells [5]; control 39.5 ± 4.6%): 50.2 ± 1.0% | IC50 (HCT-116 cells [6]): > 25 µM | viability at 10 µM (HCT-116 cells [6]): 30 to 45% | EC50 (purified Src kinase): 1.3 ± 0.3 µM | Src kinase selectivity index (purified Src kinase): 2.9 | inhibition at 10 µM (purified Src kinase): 77.8 ± 1.3% | IC50 (HCT-116 cells [7]): 32.4 ± 2.8 µM | R (resistance fraction) (HCT-116 cells [7]): 3.7 ± 0.9% | IC50 (HT-29 cells [2]): 11.3 ± 0.5 µM | viability at 10 µM (HT-29 cells [2]): 35 to 45% | autophagic signal higher than control cells (HCT-116 cells [8]): 54% | cells in S-phase (HT-29 cells [9]): 21.0 ± 0.9% | cell population in G0/G1-phase (HT-29 cells [9]): 58.8 ± 1.8% | increase of apoptotic cell population (HT-29 cells [10]): 2.5 folds | inhibition at 10 µM (HT-29 cells [11]): 21% | increase of apoptotic cell population (HCT-116 cells [4]): 3.8 folds | increase of necrotic cell population (HCT-116 cells [4]): 2.9 folds

COc1cc(C)cc(-c2nc(Nc3cc(C(F)(F)F)cc(C(F)(F)F)c3)ncc2-c2ccnc(-c3cccc(C(C)=O)c3)c2)c1 [Compound 8c]
viability at 10 µM (HT-29 cells [2]): 35 to 45%

COc1cc(C)cc(-c2nc(Nc3cc(C(F)(F)F)cc(C(F)(F)F)c3)ncc2-c2ccnc(-c3ccc(C#N)cc3)c2)c1 [Compound 8f]
viability at 10 µM (HCT-116 cells [6]): > 50% | viability at 10 µM (HT-29 cells [2]): > 50% | viability at 10 µM [3]: > 50% | viability at 100 µM [3]: > 50%

COc1cc(C)cc(-c2nc(Nc3cc(C(F)(F)F)cc(C(F)(F)F)c3)ncc2-c2ccnc(-c3ccc(N(C)C)cc3)c2)c1 [Compound 8g]
multi-kinase inhibitory effect [1]: 33.1 ± 0.4% | viability at 10 µM (HCT-116 cells [6]): 30 to 45% | inhibition at 10 µM (purified Src kinase): 28.5 ± 1.2% | viability at 10 µM (HT-29 cells [2]): > 50% | viability at 100 µM [3]: > 50%

COc1cc(C)cc(-c2nc(Nc3cc(C(F)(F)F)cc(C(F)(F)F)c3)ncc2-c2ccnc(-c3ccc(N(c4ccccc4)c4ccccc4)cc3)c2)c1 [Compound 8h]
viability drop compared to control cells (HCT-116 cells [7]): failed to show any considerable antiproliferative/cytotoxic effects | viability drop compared to control cells (HT-29 cells [12]): failed to show any considerable antiproliferative/cytotoxic effects | viability drop compared to control cells [13]: failed to show any considerable antiproliferative/cytotoxic effects

COc1cc(C)cc(-c2nc(Nc3cc(C(F)(F)F)cc(C(F)(F)F)c3)ncc2-c2ccnc(-c3ccc(Oc4ccccc4)cc3)c2)c1 [Compound 8j]
multi-kinase inhibitory effect [1]: 26 ± 0.5% | Src kinase selectivity index (purified Src kinase): 2.1 | inhibition at 10 µM (purified Src kinase): 54.9 ± 1.6%

Cc1cc(O)cc(-c2nc(Nc3cc(C(F)(F)F)cc(C(F)(F)F)c3)ncc2-c2ccnc(-c3ccccc3)c2)c1 [Compound 10a]
multi-kinase inhibitory effect [1]: 24.7 ± 4.6% | IC50 (HCT-116 cells [6]): 10.3 ± 0.6 µM | viability at 10 µM (HCT-116 cells [6]): 30 to 45% | Src kinase inhibitory activity in words (dose-response) (purified Src kinase): completely inactive | IC50 (HT-29 cells [2]): 9.9 ± 0.3 µM | viability at 10 µM (HT-29 cells [2]): > 50% | cell population in G2/M-phase (HT-29 cells [9]): 24.8 ± 0.4% | cells in S-phase (HT-29 cells [9]): 29.8 ± 0.6% | cell population in G0/G1-phase (HT-29 cells [9]): 45.4 ± 0.6% | inhibition at 10 µM (HT-29 cells [11]): 24% | increase of apoptotic cell population (HCT-116 cells [4]): 7.5 folds | increase of necrotic cell population (HCT-116 cells [4]): 4.0 folds

Cc1cc(O)cc(-c2nc(Nc3cc(C(F)(F)F)cc(C(F)(F)F)c3)ncc2-c2ccnc(-c3cccnc3)c2)c1 [Compound 10b]
IC50 (HCT-116 cells [6]): > 25 µM | viability at 10 µM (HCT-116 cells [6]): 30 to 45% | Src kinase inhibitory activity in words (dose-response) (purified Src kinase): completely inactive | IC50 (HCT-116 cells [7]): 25.9 ± 1.3 µM | R (resistance fraction) (HCT-116 cells [7]): <1% | IC50 (HT-29 cells [2]): 6.4 ± 0.5 µM | viability at 10 µM (HT-29 cells [2]): > 50% | autophagic signal higher than control cells (HCT-116 cells [8]): 30% | cell population in G2/M-phase (HT-29 cells [9]): 25.1 ± 0.6% | cells in S-phase (HT-29 cells [9]): 23.0 ± 0.5% | increase of apoptotic cell population (HT-29 cells [10]): 2.3 folds | increase of apoptotic cell population (HCT-116 cells [4]): 4.7 folds | increase of necrotic cell population (HCT-116 cells [4]): 2.4 folds

CC(=O)c1cccc(-c2cc(-c3cnc(Nc4cc(C(F)(F)F)cc(C(F)(F)F)c4)nc3-c3cc(C)cc(O)c3)ccn2)c1 [Compound 10c]
viability at 10 µM (HCT-116 cells [6]): 30 to 45% | viability at 10 µM (HT-29 cells [2]): 35 to 45% | viability at 10 µM [3]: > 50% | viability at 100 µM [3]: > 50%

CC(=O)c1ccc(-c2cc(-c3cnc(Nc4cc(C(F)(F)F)cc(C(F)(F)F)c4)nc3-c3cc(C)cc(O)c3)ccn2)cc1 [Compound 10d]
viability at 10 µM (HT-29 cells [2]): 35 to 45% | viability at 10 µM [3]: > 50% | viability at 100 µM [3]: > 50%

Cc1cc(O)cc(-c2nc(Nc3cc(C(F)(F)F)cc(C(F)(F)F)c3)ncc2-c2ccnc(-c3ccc(C#N)cc3)c2)c1 [Compound 10f]
multi-kinase inhibitory effect [1]: 23.9 ± 7.4% | IC50 (HCT-116 cells [6]): 9.2 ± 0.8 µM | viability at 10 µM (HCT-116 cells [6]): 30 to 45% | Src kinase inhibitory activity in words (dose-response) (purified Src kinase): completely inactive | IC50 (HT-29 cells [2]): 7.2 ± 1.1 µM | autophagic signal higher than control cells (HCT-116 cells [8]): 99% | increase of apoptotic cell population (HT-29 cells [10]): 1.7 folds | increase of apoptotic cell population (HCT-116 cells [4]): 15.2 folds | increase of necrotic cell population (HCT-116 cells [4]): 3.7 folds

Cc1cc(O)cc(-c2nc(Nc3cc(C(F)(F)F)cc(C(F)(F)F)c3)ncc2-c2ccnc(-c3ccc(N(C)C)cc3)c2)c1 [Compound 10g]
multi-kinase inhibitory effect [1]: 39 ± 0.4% | IC50 (HCT-116 cells [6]): 9.4 ± 0.9 µM | viability at 10 µM (HCT-116 cells [6]): 30 to 45% | EC50 (purified Src kinase): 3.7 ± 0.7 µM | inhibition at 10 µM (purified Src kinase): 51.3 ± 9.8% | R (resistance fraction) (HCT-116 cells [7]): 41.6 ± 3.2% | IC50 (HT-29 cells [2]): 24.2 ± 2.1 µM | R (resistance fraction) (HT-29 cells [12]): 12.9 ± 3.9% | viability at 100 µM [3]: > 50%

Cc1cc(O)cc(-c2nc(Nc3cc(C(F)(F)F)cc(C(F)(F)F)c3)ncc2-c2ccnc(-c3ccc(N(c4ccccc4)c4ccccc4)cc3)c2)c1 [Compound 10h]
viability drop compared to control cells (HCT-116 cells [7]): failed to show any considerable antiproliferative/cytotoxic effects | viability drop compared to control cells (HT-29 cells [12]): failed to show any considerable antiproliferative/cytotoxic effects | viability drop compared to control cells [13]: failed to show any considerable antiproliferative/cytotoxic effects

Cc1cc(O)cc(-c2nc(Nc3cc(C(F)(F)F)cc(C(F)(F)F)c3)ncc2-c2ccnc(-c3ccc(Oc4ccccc4)cc3)c2)c1 [Compound 10j]
multi-kinase inhibitory effect [1]: 30.2 ± 0.4% | viability at 10 µM (HCT-116 cells [6]): 30 to 45% | viability at 10 µM (HT-29 cells [2]): 35 to 45% | viability at 10 µM [3]: > 50% | viability at 100 µM [3]: > 50%

CCN(CC)CCCC(C)Nc1ccnc2cc(Cl)ccc12 (stereo not drawn) [chloroquine, reference compound]
autophagic signal higher than control cells (HCT-116 cells [8]): 65% | effect on autophagy in words (HT-29 cells [11]; HT-29, 10 μM, 48 h, Cyto-ID): induced autophagy
